# Measured values published in ChEMBL document CHEMBL1159115, “Piperidine-derived gamma-secretase modulators” (Bioorg Med Chem Lett, 2010).
# Legend:
# [1] = Inhibition of gamma-secretase expressed in african green monkey CV1 cells coexpressing Gal4 DNA-binding/transactivation domain assessed as inhibition of notch processing by luciferase reporter assay; type: cell-based; details: CV-1
# [2] = tested on: CV-1; assay: Inhibition of gamma-secretase expressed in african green monkey CV1 cells coexpressing Gal4 DNA-binding/transactivation domain assessed as inhibition of notch processing by luciferase reporter assay at 20 uM; type: cell-based
# [3] = molecular target: Gamma-secretase; assay: Inhibition of gamma-secretase in human SHSY5Y cells expressing human recombinant APP assessed as amyloid beta40 formation by ELISA; type: cell-based; details: sh-sy5y; in the assay text read “amyloid beta42 formation” for “amyloid beta40 formation”
# Method in brief: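 SH-SY5Y cells overexpressing human APP Swedish variant exposed to compound for 48 h; Aβ40 (and Aβ42) in the cell medium quantified by ELISA, either Meso Scale Discovery or AlphaLISA format. Compounds also cross-screened for inhibition of Notch processing.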
# [4] = molecular target: Gamma-secretase; assay: Inhibition of gamma-secretase in human SHSY5Y cells expressing human recombinant APP assessed as amyloid beta42 formation by ELISA; type: cell-based; details: sh-sy5y; in the assay text read “amyloid beta40 formation” for “amyloid beta42 formation”
# Method in brief: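 SH-SY5Y cells overexpressing human APP Swedish variant were incubated with compound for 48 h. Secreted Aβ42 and Aβ40 were measured by immunoassay (MSD electrochemiluminescence or AlphaLISA).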
# [5] = molecular target: Gamma-secretase (Homo sapiens) (UniProt Q96BI3+Q9NZ42+Q8WW43+P49768+Q92542+P49810); assay: Inhibition of gamma-secretase in human SHSY5Y cells expressing human recombinant APP assessed as amyloid beta40 formation at 20 uM by ELISA; details: SH-SY5Y
SMILES,IC50 [1] [µM],pIC50 [3],pIC50 [4],inhibition [5] [%],inhibition [2] [%]
CC(C)CC[C@H](c1ccc(C2CC2)nc1)N1CC[C@@H](CC(=O)[O-])C[C@H]1c1ccc(C(F)(F)F)cc1.[Na+],> 20,6.2,< 4.7,31,15
Cc1cccc([C@@H](CCC(C)C)N2CC[C@@H](CC(=O)[O-])C[C@H]2c2ccc(C(F)(F)F)cc2)n1.[Na+],> 20,5.9,4.8,,4
COCCC[C@H](c1ccc(C(F)(F)F)nc1)N1CC[C@@H](CC(=O)[O-])C[C@H]1c1ccc(C(F)(F)F)cc1.[Na+],> 20,5,4.5,,10
O=C([O-])C[C@@H]1CCN([C@H](c2ccc(C(F)(F)F)cc2)c2ccc(C(F)(F)F)nc2)[C@H](c2ccc(C(F)(F)F)cc2)C1.[Na+],7.94,5.9,<= 4.8,33,
CCCCC[C@H](c1ccc(C(F)(F)F)nc1)N1CC[C@@H](CC(=O)[O-])C[C@H]1c1ccc(C(F)(F)F)cc1.[Na+],15.8,5.9,5.1,,
O=C([O-])C[C@@H]1CCN([C@H](Cc2ccccc2)c2ccc(C(F)(F)F)nc2)[C@H](c2ccc(C(F)(F)F)cc2)C1.[Na+],> 20,5.8,5,,34
CC[C@H](c1ccc(C(F)(F)F)nc1)N1CC[C@@H](CC(=O)[O-])C[C@H]1c1ccc(C(F)(F)F)cc1.[Na+],> 20,5,< 4.7,20,10
CC(C)CC[C@H](c1ncc(C(C)C)cn1)N1CC[C@@H](CC(=O)[O-])C[C@H]1c1ccc(C(F)(F)F)cc1.[Na+],> 20,6.1,< 4.7,22,27
O=C([O-])C[C@@H]1CCN([C@H](CC2CCC2)c2ccc(C(F)(F)F)nc2)[C@H](c2ccc(C(F)(F)F)cc2)C1.[Na+],> 20,6.6,5.5,,17
O=C([O-])C[C@@H]1CCN([C@@H](c2ccc(C(F)(F)F)nc2)C2CCCCC2)[C@H](c2ccc(C(F)(F)F)cc2)C1.[Na+],,5.4,4.6,,
O=C([O-])C[C@@H]1CCN([C@H](CCc2ccccc2)c2ccc(C(F)(F)F)nc2)[C@H](c2ccc(C(F)(F)F)cc2)C1.[Na+],> 20,5.7,< 4.7,40,32

# More lines, main results first:
IC50 [1] [µM],pIC50 [3],pIC50 [4],inhibition [5] [%],SMILES,inhibition [2] [%]
> 20,6.4,4.7,,CC(C)CC[C@H](c1cnc(C(F)(F)F)cn1)N1CC[C@@H](CC(=O)[O-])C[C@H]1c1ccc(C(F)(F)F)cc1.[Na+],21
12.6,6.5,4.9,,CC(C)CC[C@H](c1ccc(C(F)(F)F)cn1)N1CC[C@@H](CC(=O)[O-])C[C@H]1c1ccc(C(F)(F)F)cc1.[Na+],
3.98,6.4,4.9,,CC(C)CC[C@H](c1ccnc(C(F)(F)F)n1)N1CC[C@@H](CC(=O)[O-])C[C@H]1c1ccc(C(F)(F)F)cc1.[Na+],
20,6.4,4.7,,CC(C)CC[C@H](c1cnc(C(F)(F)F)nc1)N1CC[C@@H](CC(=O)[O-])C[C@H]1c1ccc(C(F)(F)F)cc1.[Na+],
> 20,5.9,4.6,,CC(C)CC[C@H](c1ccc(C(F)(F)F)nn1)N1CC[C@@H](CC(=O)[O-])C[C@H]1c1ccc(C(F)(F)F)cc1.[Na+],17
> 20,6.2,4.5,,CC(C)C[C@H](c1ccc(C(F)(F)F)nc1)N1CC[C@@H](CC(=O)[O-])C[C@H]1c1ccc(C(F)(F)F)cc1.[Na+],25
